Numbered stars: 1 amine (or outer) side, 2 acyl side, 3 side chain; on linkers, the order of the positions; unused ones are H or OH. Bridge positions count the residues as written; N and C are the ends. Square brackets hold non-standard residues; d marks the D form. Peptide text beside a SMILES is read from it. I, II: the chains in the order shown. * marks the point of attachment. Hexanoyl(6-succinimido-3yl) = O=C1CC([*:1])C(=O)N1CCCCCC(=O)[*:2]; Dolaproine = CO[C@@H]([C@@H]1CCCN1)[C@@H](C)C(=O)O; X2 = O=C([C@H](CC1=CSC2C=CC=CC12)N[*:1])[*:2]; Dil = CC[C@H](C)[C@H](NC)[C@@H](CC(=O)O)OC; PABC = O=C(OCc1ccc(N[*:1])cc1)[*:2]; X3 = C[C@@H](N*)[C@@H](O)c1ccccc1; Cit = NC(=O)NCCC[C@H](N)C(=O)O; PEG4 = NCCOCCOCCOCCOCCC(=O)O; NMeV = CN[C@H](C(=O)O)C(C)C; Nle = CCCC[C@H](N)C(=O)O
Key:
[1] = Displacement of 125 I- [Tyr4] from bombesin receptor 1 (unknown origin) assessed as inhibition by radioligand competitive binding assay; design: species or system Homo sapiens
[2] = target: T1, Gastrin-releasing peptide receptor (Homo sapiens, UniProt P30550); assay: Displacement of 125 I- [Tyr4] from bombesin receptor 2 (unknown origin) assessed as inhibition by radioligand competitive binding assay
T1 sequence (P30550 whole entry): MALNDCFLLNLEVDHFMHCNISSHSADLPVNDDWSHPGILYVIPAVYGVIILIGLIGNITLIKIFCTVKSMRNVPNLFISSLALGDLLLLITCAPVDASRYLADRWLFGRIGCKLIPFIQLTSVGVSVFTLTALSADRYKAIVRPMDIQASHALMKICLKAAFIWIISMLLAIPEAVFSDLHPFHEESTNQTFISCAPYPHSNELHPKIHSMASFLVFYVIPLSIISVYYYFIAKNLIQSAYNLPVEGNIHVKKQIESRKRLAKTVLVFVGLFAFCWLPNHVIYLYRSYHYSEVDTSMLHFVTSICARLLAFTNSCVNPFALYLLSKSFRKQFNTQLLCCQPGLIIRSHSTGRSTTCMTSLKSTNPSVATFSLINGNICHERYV

[3] = target: T2, Bombesin receptor subtype-3 (Homo sapiens, UniProt P32247); assay: Displacement of 125 I- [Tyr4] from bombesin receptor 3 (unknown origin) assessed as inhibition by radioligand competitive binding assay
T2 sequence (P32247 whole entry): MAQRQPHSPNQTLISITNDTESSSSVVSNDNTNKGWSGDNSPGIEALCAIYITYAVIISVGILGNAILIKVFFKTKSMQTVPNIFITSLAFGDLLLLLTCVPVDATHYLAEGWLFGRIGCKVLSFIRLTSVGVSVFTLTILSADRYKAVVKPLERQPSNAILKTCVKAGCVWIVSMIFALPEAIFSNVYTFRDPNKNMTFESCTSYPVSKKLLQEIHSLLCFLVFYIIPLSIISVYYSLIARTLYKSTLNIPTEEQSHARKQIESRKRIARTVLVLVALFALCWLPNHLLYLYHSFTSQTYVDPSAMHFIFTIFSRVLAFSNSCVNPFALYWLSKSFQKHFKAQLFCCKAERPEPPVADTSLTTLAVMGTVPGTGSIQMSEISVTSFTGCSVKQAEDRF

[4] = target: T1, Gastrin-releasing peptide receptor; assay: Displacement of 125 I- [Tyr4] from bombesin receptor 2 in human PC-3 cells assessed as inhibition by radioligand displacement assay; assay type: cell-based
How it was run: (§1)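 Competition binding on membrane preparations from PC-3 or MDA-MB-231 cells against ¹²⁵I-[Tyr⁴]-bombesin, with conjugates at 10 μM–10 pM. IC50 was taken as the concentration giving 50 % inhibition of tracer binding.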

[5] = target: T1, Gastrin-releasing peptide receptor; assay: Displacement of 125 I- [Tyr4] from bombesin receptor 2 in human MDA-MB-231 cells assessed as inhibition by radioligand displacement assay; assay type: cell-based; how it was run: as §1
[6] = Cytotoxicity against human PC-3 cells assessed as inhibition of cell growth incubated for 72 hrs by CellTiter 96 aqueous assay; assay type: toxicity, cell-based
How it was run: (§2)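 PC-3 or MDA-MB-231 cells were treated the day after seeding with serial dilutions, from 2000 nM for conjugates and 100 nM for MMAE, for 72 h. Then the assay was stopped, or run 72 h more after a medium change (single) or re-treatment (double). Controls got 0.05 % DMSO. Read-out was MTS absorbance at 490 nm after 90 min. IC50 by non-linear regression; ≥2 experiments, triplicates.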

[7] = Cytotoxicity against human PC-3 cells assessed as inhibition of cell growth incubated with compound for 72 hrs followed by further incubated for 72 hrs (single treatment) by CellTiter 96 aqueous assay; assay type: toxicity, cell-based; how it was run: as §2
[8] = Cytotoxicity against human MDA-MB-231 cells assessed as inhibition of cell growth incubated for 72 hrs and followed by treated with compound continued incubation for further 72 hrs (double treatment) after retreatment of compound by CellTiter 96 aqueous assay; assay type: toxicity, cell-based; how it was run: as §2
[9] = Cytotoxicity against human PC-3 cells assessed as inhibition of cell growth incubated for 72 hrs and followed by treated with compound continued incubation for further 72 hrs (double treatment) after retreatment of compound by CellTiter 96 aqueous assay; assay type: toxicity, cell-based; how it was run: as §2
[10] = Cytotoxicity against human MDA-MB-231 cells assessed as inhibition of cell growth incubated with compound for 72 hrs followed by further incubated for 72 hrs (single treatment) by CellTiter 96 aqueous assay; assay type: toxicity, cell-based; how it was run: as §2
[11] = Cytotoxicity against human cells MDA-MB-231 assessed as inhibition of cell growth incubated for 72 hrs by CellTiter 96 aqueous assay; assay type: toxicity, cell-based; details: MDA-MB-231 cells; how it was run: as §2

| IC50 [1] [nM] | IC50 [2] [nM] | IC50 [3] [nM] | IC50 [4] [nM] | IC50 [5] [nM] | Structure (SMILES) | IC50 at 72 h [6] [nM] | IC50 at 144 h [7] [nM] | IC50 at 144 h [8] [nM] | IC50 at 144 h [9] [nM] | IC50 at 144 h [10] [nM] | IC50 at 72 h [11] [nM] |
| --- | --- | --- | --- | --- | --- | --- | --- | --- | --- | --- | --- |
| > 10000 | 2180 | > 10000 | – | – | CCCC[C@H](NC(=O)C[C@H](O)[C@H](CC(C)C)NC(=O)[C@H](Cc1c[nH]cn1)NC(=O)CCNC(=O)[C@@H](NC(=O)[C@H](C)NC(=O)[C@H](Cc1c[nH]c2ccccc12)NC(=O)[C@H](CCC(N)=O)NC(=O)[C@@H](Cc1ccccc1)NC(=O)[C@H](CS)NC(C)=O)C(C)C)C(N)=O | – | – | – | – | – | – |
| – | – | – | 80.7 | 82.4 | CCCC[C@H](NC(=O)[C@H](CC(C)C)NC(=O)[C@H](Cc1c[nH]cn1)NC(=O)CNC(=O)[C@@H](NC(=O)[C@H](C)NC(=O)[C@H](CC1=CSC2C=CC=CC12)NC(=O)[C@H](CCC(N)=O)NC(=O)[C@H](CC(N)=O)NC(=O)CCOCCOCCOCCOCCNC(=O)[C@H](CSC1CC(=O)N(CCCCCC(=O)N[C@@H](CCC(=O)O)C(=O)NCC(=O)N[C@@H](CCCNC(N)=O)C(=O)Nc2ccc(COC(=O)N(C)[C@H](C(=O)N[C@H](C(=O)N(C)[C@@H]([C@@H](C)CC)[C@@H](CC(=O)N3CCC[C@H]3[C@H](OC)[C@@H](C)C(=O)N[C@H](C)[C@@H](O)c3ccccc3)OC)C(C)C)C(C)C)cc2)C1=O)NC(C)=O)C(C)C)C(N)=O (some centres undefined) (I: Ac-C[PEG4]NQ[X2]AVGHL[Nle]-NH2 / II: EG[Cit][PABC][NMeV]V[Dil][Dolaproine]-X3; linker I:1-II:N via Hexanoyl(6-succinimido-3yl)) | 782 | 216 | 217 | 165 | 268 | 1260 |
| – | – | – | – | – | CCCC[C@H](NC(=O)C[C@H](O)[C@H](CC(C)C)NC(=O)[C@H](Cc1c[nH]cn1)NC(=O)CCNC(=O)[C@@H](NC(=O)[C@H](C)NC(=O)[C@H](Cc1c[nH]c2ccccc12)NC(=O)[C@H](CCC(N)=O)NC(=O)[C@@H](Cc1ccccc1)NC(=O)[C@H](CSC1CC(=O)N(CCCCCC(=O)N[C@H](C(=O)N[C@@H](CCCNC(N)=O)C(=O)Nc2ccc(COC(=O)N(C)[C@H](C(=O)N[C@H](C(=O)N(C)[C@@H]([C@@H](C)CC)[C@@H](CC(=O)N3CCC[C@H]3[C@H](OC)[C@@H](C)C(=O)N[C@H](C)[C@@H](O)c3ccccc3)OC)C(C)C)C(C)C)cc2)C(C)C)C1=O)NC(C)=O)C(C)C)C(N)=O (some centres undefined) | 852 | 132 | 176 | 121 | 218 | 1280 |
| > 10000 | > 10000 | > 1000 | – | – | CCCC[C@H](NC(=O)C[C@H](O)[C@H](CC(C)C)NC(=O)[C@H](Cc1c[nH]cn1)NC(=O)CCNC(=O)[C@@H](NC(=O)[C@H](C)NC(=O)[C@H](Cc1c[nH]c2ccccc12)NC(=O)[C@H](CCC(N)=O)NC(=O)[C@@H](Cc1ccccc1)NC(C)=O)C(C)C)C(=O)N[C@@H](CS)C(N)=O | – | – | – | – | – | – |
| > 10000 | 5290 | 5250 | – | – | CC(=O)N[C@@H](CS)C(=O)N[C@H](Cc1ccccc1)C(=O)N[C@@H](CCC(N)=O)C(=O)N[C@@H](Cc1c[nH]c2ccccc12)C(=O)N[C@@H](C)C(=O)N[C@H](C(=O)NCCC(=O)N[C@@H](Cc1c[nH]cn1)C(=O)N[C@@H](CC(C)C)[C@@H](O)CC(=O)N[C@@H](CC(C)C)C(N)=O)C(C)C | – | – | – | – | – | – |
| > 10000 | > 10000 | > 1000 | – | – | CCCC[C@H](NC(=O)C[C@H](O)[C@H](CC(C)C)NC(=O)[C@H](Cc1c[nH]cn1)NC(=O)CN(C)C(=O)[C@@H](NC(=O)[C@H](C)NC(=O)[C@H](Cc1c[nH]c2ccccc12)NC(=O)[C@H](CCC(N)=O)NC(=O)[C@@H](Cc1ccccc1)NC(C)=O)C(C)C)C(=O)N[C@@H](CS)C(N)=O | – | – | – | – | – | – |
| > 10000 | > 10000 | > 10000 | – | – | CCCC[C@H](NC(=O)C[C@H](O)[C@H](CC(C)C)NC(=O)[C@H](Cc1c[nH]cn1)NC(=O)CNC(=O)[C@@H](NC(=O)[C@H](C)NC(=O)[C@H](Cc1c[nH]c2ccccc12)NC(=O)[C@H](CCC(N)=O)NC(=O)[C@@H](Cc1ccccc1)NC(C)=O)C(C)C)C(=O)N[C@@H](CS)C(N)=O | – | – | – | – | – | – |
